From paper PMC2901992 (Bioorganic & medicinal chemistry letters, 2010)
Like-named read-outs stand apart in the source and are kept apart here.

Columns and labels:
Bcr-Abl (T315I) = Bcr-Abl (T315I) (Homo sapiens, UniProt P00519+P11274, T315I); experiment: Cellular antiproliferative activity on mutant Bcr-Abl-T315I-Ba/F3; assay type: cell-based; settings: for EC50: read-out: EC50 against T315I mutant; for Fold improvement relative to 3 against T315I mutant Bcr-Abl: relative to compound 3
Summary of the method: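 Ba/F3 cells transformed with wild-type or T315I Bcr-Abl were tested for antiproliferative activity, with parental Ba/F3 cells tested alongside. The value is an EC50 from the cellular assay.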

Bcr-Abl (wt) = Bcr-Abl (wt) (Homo sapiens, UniProt P00519+P11274); experiment: Cellular antiproliferative activity on wtBcr-Abl-Ba/F3; assay type: cell-based; settings: for Selectivity for Bcr-Abl dependent cellular growth: versus parental Ba/F3 cytotoxicity
panel of 442 kinases [1] = experiment: KINOMEscan kinase selectivity profiling; assay type: binding; settings: 10 μM
panel of 442 kinases [2] = settings: cited from earlier work
[3] = carbonyl group at the 6-position

For `CCN1CCN(Cc2ccc(NC(=O)c3ccc(C)c(C#Cc4cnc5[nH]cnc5c4)c3)cc2C(F)(F)F)CC1` [Compound 14], the EC50 (Bcr-Abl (T315I)) was < 100 nM.
For `CCN1CCN(Cc2ccc(NC(=O)c3ccc(C)c(C#Cc4cnc5[nH]ccc5c4)c3)cc2C(F)(F)F)CC1` [Compound 12], the “Selectivity for Bcr-Abl dependent cellular growth” value (Bcr-Abl (wt)) was “up to 1000 fold”, the EC50 (Bcr-Abl (T315I)) was < 100 nM and the “Number of kinases with ambit score of less than 10% of the DMSO control” value (panel of 442 kinases [1]; panel of 442 kinases) was 203 kinases. For the same compound, the “Ambit score of kinase hits (% of the DMSO control)” value (panel of 442 kinases [1]; hits: ABL, ARG, BLK, PITSLRE, CRIK, FMS/CSFR, DDR1, EphA8, FGFR4, HPK1, JNK2, KIT, LOK, LYN, GCK, MUSK, MYO3B, p38α, p38β, PDGFRα, PDGFRβ, RET, RIPK1, SRC, TAO1, TAO2, TAO3, TIE2) was < 0.1%.
In the case of `CCN1CCN(Cc2ccc(NC(=O)c3ccc(C)c(C#Cc4ccc(NC(C)=O)nc4)c3)cc2C(F)(F)F)CC1` [Compound 4], the “Fold improvement relative to 3 against T315I mutant Bcr-Abl” value (Bcr-Abl (T315I)) is reported as ~8 fold.
With `CCN1CCN(Cc2ccc(NC(=O)c3ccc(C)c(C#Cc4ccc(NC(=O)C5CC5)nc4)c3)cc2C(F)(F)F)CC1` [Compound 5] the “Fold improvement relative to 3 against T315I mutant Bcr-Abl” value (Bcr-Abl (T315I)) was ~8 fold.
With `CCN1CCN(Cc2ccc(NC(=O)c3ccc(C)c(C#Cc4ccc(C(=O)NC)nc4)c3)cc2C(F)(F)F)CC1` [Compound 6] the “Fold less potent EC50 against wild-type Bcr-Abl” value (Bcr-Abl (wt); [3]) was 6 fold and the “Fold less potent EC50 against T315I Bcr-Abl” value (Bcr-Abl (T315I); [3]) was 6 fold.
For `CCN1CCN(Cc2ccc(NC(=O)c3ccc(C)c(C#Cc4cccnc4)c3)cc2C(F)(F)F)CC1` [Compound 3], the “Selectivity for Bcr-Abl dependent cellular growth” value (Bcr-Abl (wt)) was “up to 1000 fold”, the “Number of kinases with ambit score of less than 10% of the DMSO control” value (panel of 442 kinases [1]; panel of 442 kinases) was 193 kinases and the “Selectivity score S10” value (panel of 442 kinases [1]; panel of 442 kinases) was 0.427.
In the case of `CCN1CCN(Cc2ccc(NC(=O)c3cccc(-c4ccc5nc(NC(=O)C6CC6)sc5n4)c3)cc2C(F)(F)F)CC1` [HG-7-85-01], the “Selectivity score S10” value (panel of 442 kinases [2]) is given as 0.056.
